Results published in ChEMBL document CHEMBL1125147, “Nonsteroidal cardiotonics. 3. New 4,5-dihydro-6-(1H-indol-5-yl)pyridazin-3(2H)-ones and related compounds with positive inotropic activities” (1990).

How the values were obtained:
Rattus norvegicus [1] = experiment: Effective dose required to produce an increase in dP/dt by 1500 mmHg/s from that of the control in the anesthetized rats.; assay type: functional
In short: (§1)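 Male SPF Sprague–Dawley rats (350–450 g), thiabutarbital sodium 80–100 mg/kg ip, tracheotomized. LV pressure measured by a Millar microtip catheter passed via the right carotid artery. Compounds given as jugular iv bolus (0.5 mL/kg) in increasing doses every 10 min. Readings taken 10 min post-dose as steady state. ED1.5 (dP/dt +1500 mmHg/s at LVP 50 mmHg) from log-linear regression, log means. Max = peak rise in dP/dt and the dose giving it.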

Felis catus [2] = experiment: Effective dose required to produce an increase in dP/dt by 1500 mmHg/s from that of the control in the anesthetized cats.; assay type: functional
In short: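 Cats of both sexes, pentobarbitone 45 mg/kg ip plus 0.1 mg/kg min infusion, pump-ventilated, open chest. Dextran 10 mL/kg iv and desacetylmetipranolol 0.3 mg/kg iv for β-blockade failure. LV pressure by Millar tip catheter via the auricle. Increasing iv bolus doses every 10 min, read at 10 min. ED1.5 (dP/dt +1500 mmHg/s at LVP 50 mmHg) by log-linear regression, log means.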

Rattus norvegicus [3] = experiment: Maximum increase in dP/dt from that of the control in the anesthetized rats at dose 10.0 mg/kg; assay type: functional; in short: as §1
Felis catus [4] = experiment: Maximum increase in dP/dt from that of the control in the anesthetized cats at dose 10.0 mg/kg

Compound: O=C1COC(c2ccc3[nH]c(-c4ccncc4)cc3c2)=NN1
- ED1.5 (Rattus norvegicus [1]): 0.7 mg/kg

Compound: Oc1cnc(-c2ccc3[nH]c(-c4ccncc4)cc3c2)cn1
- ED1.5 (Rattus norvegicus [1]): 0.15 mg/kg

Compound: O=C1CCC(c2ccc3[nH]c(-c4ccncc4)cc3c2)=NN1
- ED1.5 (Rattus norvegicus [1]): 0.04 mg/kg

Compound: O=C1CCC(c2ccc3[nH]c(-c4ccnnc4)cc3c2)=NN1
- ED1.5 (Rattus norvegicus [1]): 0.02 mg/kg

Compound: CCc1c(-c2ccncc2)[nH]c2ccc(C3=NNC(=O)CC3)cc12
- ED1.5 (Rattus norvegicus [1]): 1.1 mg/kg

Compound: CC1CC(=O)NN=C1c1ccc2[nH]c(-c3ccncc3)cc2c1 (stereo not given)
- ED1.5 (Felis catus [2]): 0.007 mg/kg
- ED1.5 (Rattus norvegicus [1]): 0.02 mg/kg

Compound: O=C1CCC(c2ccc3[nH]c(-c4cccnc4)cc3c2)=NN1
- ED1.5 (Rattus norvegicus [1]): 2.5 mg/kg

Compound: O=C1CCC(c2ccc3[nH]c(-c4ccccc4O)cc3c2)=NN1
- ED1.5 (Rattus norvegicus [1]): 1.04 mg/kg

Compound: O=C1CCC(c2ccc3[nH]c(-c4cscn4)cc3c2)=NN1
- ED1.5 (Rattus norvegicus [1]): 0.26 mg/kg

Compound: Cc1c(-c2ccncc2)[nH]c2ccc(C3=NNC(=O)CC3)cc12
- ED1.5 (Rattus norvegicus [1]): 0.08 mg/kg

Compound: CCOC(=O)c1cc2cc(C3=NNC(=O)CC3)ccc2[nH]1
- ED1.5 (Rattus norvegicus [1]): 1.5 mg/kg

Compound: CC1(C)C(=O)NN=C1c1ccc2[nH]c(-c3ccncc3)cc2c1
- ED1.5 (Rattus norvegicus [1]): 0.25 mg/kg

Compound: Cc1c(-c2ccncc2)[nH]c2ccc(C3=NNC(=O)CC3C)cc12 (stereo not given)
- ED1.5 (Rattus norvegicus [1]): 0.02 mg/kg

Compound: Cc1[nH]c(=O)c(C#N)cc1-c1ccncc1 [MILRINONE]
- ED1.5 (Felis catus [2]): 0.04 mg/kg
- ED1.5 (Rattus norvegicus [1]): 0.15 mg/kg
- Max (Rattus norvegicus [3]): 3.4 mHg/s

Compound: COc1ccc(-c2nc3cc(C4=NNC(=O)CC4C)ccc3[nH]2)cc1 (stereo not given) [PIMOBENDAN]
- Max (Felis catus [4]): 2.9 mHg/s
- ED1.5 (Felis catus [2]): 0.6 mg/kg
- ED1.5 (Rattus norvegicus [1]): 1.31 mg/kg
